The source of these data is ChEMBL document CHEMBL4043099, “Synthesis and biological activity of cyclolinopeptide A analogues modified with γ4-bis(homo-phenylalanine)” (Bioorg Med Chem, 2017).

The subject of series [1] is PBMC. Kind of series: Cytotoxicity against human PBMC assessed as reduction in cell viability at 100 ug/ml after 24 hrs by MTT assay. It is filed as cell-based. In a few lines: (§1)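 Single-donor PBMC isolated on LSM, resuspended in RPMI-1640 with 10% FCS, L-glutamine, pyruvate, 2-mercaptoethanol and antibiotics. Cells plated at 3×10^5 per well and cultured 24 h with peptide at 1, 10 or 100 µg/mL. Survival read by MTT and expressed as % viable cells versus matched DMSO controls.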
(In general: Formazan colour is commonly taken as a measure of viable cells.)

Series [2] has as its system PBMC. As to the kind of experiment: Immunosuppressive activity in human PBMC assessed as inhibition of PHA-induced proliferation after 4 days by MTT assay. It is filed as functional, cell-based. In a few lines:
(§2)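 PBMC (2×10^5 cells/well) in supplemented RPMI-1640, stimulated with 5 µg/mL PHA, with peptide at 1, 10 or 100 µg/mL. DMSO dilutions as control; no-PHA wells as baseline. Proliferation read by MTT after 4 days of incubation. Data given as mean OD of quadruplicate wells ± SE.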

The subject of series [3] is PBMC. Kind of series: Anti-inflammatory activity in human PBMC assessed as inhibition of LPS-induced TNFalpha production at 10 ug/ml after overnight incubation by immunoassay. The format is functional. In a few lines: (§3)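 Diluted venous blood from a single donor (10× in RPMI-1640), 1 mL cultures, stimulated with 1 µg/mL LPS from E. coli O:111:B4. Peptides added at 1 and 10 µg/mL from DMSO stock (5 mg/200 µL) diluted in RPMI-1640. DMSO dilutions served as 100% controls. Overnight incubation, then supernatants frozen at -20 C and TNF-α measured by ELISA.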

For series [4], the system named is PBMC. As to the kind of experiment: Immunosuppressive activity in human PBMC assessed as inhibition of PHA-induced cell proliferation at 10 ug/ml after 4 days by MTT assay. The format is functional, cell-based. In short, it runs like this: as §2
The test system of series [5] is PBMC. Kind of series: Immunosuppressive activity in human PBMC assessed as inhibition of PHA-induced cell proliferation at 1 to 100 ug/ml after 4 days by MTT assay. The format is functional, cell-based. In a few lines: as §2
The subject of series [6] is PBMC. As to the kind of experiment: Cytotoxicity against human PBMC assessed as reduction in cell viability at 1 to 100 ug/ml after 24 hrs by MTT assay. It is filed as cell-based. In short, it runs like this:
as §1

For series [7], the system named is PBMC. Kind of series: Anti-inflammatory activity in human PBMC assessed as inhibition of LPS-induced TNFalpha production at 1 to 10 ug/ml after overnight incubation by immunoassay. It is filed as functional, cell-based. In short, it runs like this:
as §3

Series [8] concerns HT-29. As to the kind of experiment: Cytotoxicity against human HT-29 cells at 12 ug/ml. It is filed as functional, cell-based.
Series [9] relates to A-431. Kind of series: Cytotoxicity against human A431 cells at 6 ug/ml. The format is functional, cell-based.

Calls of active or inactive are those of the source. The rule behind the calls is not given here. Where a SMILES comes first, the peptide text is derived from it.

The inhibition is the relative decrease from the control value, in per cent. Take `CC[C@H](C)[C@@H]1NC(=O)[C@H](CC(C)C)NC(=O)[C@H](Cc2ccccc2)NC(=O)CC[C@@H](Cc2ccccc2)NC(=O)[C@@H]2CCCN2C(=O)[C@@H]2CCCN2C(=O)[C@H](C(C)C)NC(=O)[C@H](CC(C)C)NC(=O)[C@H]([C@@H](C)CC)NC1=O`: the Activity result in series [1] is “Toxic”; in series [2], “Dose-dependent effect”. The inhibition result in series [3] was “Active”. The result in series [4] was Active.
In the case of `CC[C@H](C)[C@H](N)C(=O)N[C@H](C(=O)N[C@@H](CC(C)C)C(=O)N[C@H](C(=O)N1CCC[C@H]1C(=O)N1CCC[C@H]1C(=O)N[C@H](CCC(=O)N[C@@H](Cc1ccccc1)C(=O)N[C@@H](CC(C)C)C(=O)O)Cc1ccccc1)C(C)C)[C@@H](C)CC`, in [5], the result was inactive. Also, in [6], the Activity entry is listed as “Non-Toxic”. For the same molecule, in series [3], the inhibition at 10 µg/mL amounted to 45%.
With `CC[C@H](C)[C@H](N)C(=O)N[C@H](C(=O)N[C@@H](CC(C)C)C(=O)N[C@H](C(=O)N1CCC[C@H]1C(=O)N1CCC[C@H]1C(=O)N[C@H](CCC(=O)N[C@@H](CCC(=O)N[C@@H](CC(C)C)C(=O)O)Cc1ccccc1)Cc1ccccc1)C(C)C)[C@@H](C)CC`, in series [5], the outcome was inactive. Further, the Activity result in series [6] was “Non-Toxic”. In series [3], the inhibition at 10 µg/mL amounted to 45%.
For `CC[C@H](C)[C@@H]1NC(=O)[C@H](CC(C)C)NC(=O)CC[C@@H](Cc2ccccc2)NC(=O)CC[C@@H](Cc2ccccc2)NC(=O)[C@@H]2CCCN2C(=O)[C@@H]2CCCN2C(=O)[C@H](C(C)C)NC(=O)[C@H](CC(C)C)NC(=O)[C@H]([C@@H](C)CC)NC1=O`, the results for the Activity result in series [1] and in [2] were “Toxic” and “Dose-dependent effect”, respectively. In series [3], the inhibition result is “Active”. Moreover, the outcome in series [4] was Active.
On to `CC[C@H](C)[C@@H]1NC(=O)[C@H](CC(C)C)NC(=O)CC[C@H](Cc2ccccc2)NC(=O)[C@H](Cc2ccccc2)NC(=O)[C@@H]2CCCN2C(=O)[C@@H]2CCCN2C(=O)[C@H](C(C)C)NC(=O)[C@H](CC(C)C)NC(=O)[C@H]([C@@H](C)CC)NC1=O`, for which the Activity result in series [2] was “Dose-dependent effect”. The inhibition entry in series [3] was “Active”. The outcome in series [4] was Active.
Take `CC[C@H](C)[C@@H]1NC(=O)[C@H](CC(C)C)NC(=O)CC[C@H](Cc2ccccc2)NC(=O)CC[C@H](Cc2ccccc2)NC(=O)[C@@H]2CCCN2C(=O)[C@@H]2CCCN2C(=O)[C@H](C(C)C)NC(=O)[C@H](CC(C)C)NC(=O)[C@H]([C@@H](C)CC)NC1=O`: the Activity entry in [2] is “Dose-dependent effect”. Also, the inhibition result in [3] and in [7] was “Active” throughout. Further, the result in [4] was Active.
Turning to `CC[C@H](C)[C@H](N)C(=O)N[C@H](C(=O)N[C@@H](CC(C)C)C(=O)N[C@H](C(=O)N1CCC[C@H]1C(=O)N1CCC[C@H]1C(=O)N[C@@H](CCC(=O)N[C@@H](Cc1ccccc1)C(=O)N[C@@H](CC(C)C)C(=O)O)Cc1ccccc1)C(C)C)[C@@H](C)CC`, the result in series [5] was inactive. Also, the Activity entry in series [6] is “Non-Toxic”. Further, in [3], the inhibition result is “inactive”.
Take `CC[C@H](C)[C@H](N)C(=O)N[C@H](C(=O)N[C@@H](CC(C)C)C(=O)N[C@H](C(=O)N1CCC[C@H]1C(=O)N1CCC[C@H]1C(=O)N[C@@H](CCC(=O)N[C@@H](CCC(=O)N[C@@H](CC(C)C)C(=O)O)Cc1ccccc1)Cc1ccccc1)C(C)C)[C@@H](C)CC`: the result in series [5] was inactive. Also, the Activity result in series [6] is reported as “Non-Toxic”. In series [3], the inhibition at 10 µg/mL came to 45%.
As for `CC[C@H](C)[C@@H]1NC(=O)[C@H](CC(C)C)NC(=O)[C@H](Cc2ccccc2)NC(=O)[C@H](Cc2ccccc2)NC(=O)[C@@H]2CCCN2C(=O)[C@@H]2CCCN2C(=O)[C@H](C(C)C)NC(=O)[C@H](CC(C)C)NC(=O)[C@H]([C@@H](C)CC)NC1=O` (cyclo(FFLIILVPP)), the result in [8] and in [9] was inactive.
Consider `CC[C@H](C)[C@H](N)C(=O)N[C@H](C(=O)N[C@@H](CC(C)C)C(=O)N[C@H](C(=O)N1CCC[C@H]1C(=O)N1CCC[C@H]1C(=O)N[C@H](CCC(=O)N[C@H](CCC(=O)N[C@@H](CC(C)C)C(=O)O)Cc1ccccc1)Cc1ccccc1)C(C)C)[C@@H](C)CC`, for which the result in series [5] was inactive. For the same molecule, the Activity entry in series [6] is on record as “Non-Toxic”. Further, the inhibition at 10 µg/mL in series [3] amounted to 45%.
As to `CC[C@H](C)[C@@H]1NC(=O)[C@H](CC(C)C)NC(=O)CC[C@@H](Cc2ccccc2)NC(=O)[C@H](Cc2ccccc2)NC(=O)[C@@H]2CCCN2C(=O)[C@@H]2CCCN2C(=O)[C@H](C(C)C)NC(=O)[C@H](CC(C)C)NC(=O)[C@H]([C@@H](C)CC)NC1=O`, the values for the Activity entry in series [1] and in [2] were “Toxic” and “Dose-dependent effect”, respectively. Also, the inhibition result in [3] was “Active”. Moreover, the result in series [4] was Active.
On to `CC[C@H](C)[C@@H]1NC(=O)[C@H](CC(C)C)NC(=O)CC[C@H](Cc2ccccc2)NC(=O)CC[C@@H](Cc2ccccc2)NC(=O)[C@@H]2CCCN2C(=O)[C@@H]2CCCN2C(=O)[C@H](C(C)C)NC(=O)[C@H](CC(C)C)NC(=O)[C@H]([C@@H](C)CC)NC1=O`, for which the Activity entry in series [2] was “Dose-dependent effect”. Besides, the inhibition entry in series [3] was “Active”. Also, in series [4], the outcome was Active.
Turning to `CC[C@H](C)[C@@H]1NC(=O)[C@H](CC(C)C)NC(=O)CC[C@@H](Cc2ccccc2)NC(=O)CC[C@H](Cc2ccccc2)NC(=O)[C@@H]2CCCN2C(=O)[C@@H]2CCCN2C(=O)[C@H](C(C)C)NC(=O)[C@H](CC(C)C)NC(=O)[C@H]([C@@H](C)CC)NC1=O`, the Activity result in [2] was “Dose-dependent effect”. Further, in [3], the inhibition result was “Active”. For the same molecule, in series [4], the result was Active.
Regarding `CC[C@H](C)[C@H](N)C(=O)N[C@H](C(=O)N[C@@H](CC(C)C)C(=O)N[C@H](C(=O)N1CCC[C@H]1C(=O)N1CCC[C@H]1C(=O)N[C@@H](Cc1ccccc1)C(=O)N[C@H](CCC(=O)N[C@@H](CC(C)C)C(=O)O)Cc1ccccc1)C(C)C)[C@@H](C)CC`, the outcome in series [5] was inactive. The Activity result in [6] is recorded as “Non-Toxic”. In [3], the inhibition at 10 µg/mL stood at 45%.
For the molecule `CC[C@H](C)[C@H](N)C(=O)N[C@H](C(=O)N[C@@H](CC(C)C)C(=O)N[C@H](C(=O)N1CCC[C@H]1C(=O)N1CCC[C@H]1C(=O)N[C@@H](CCC(=O)N[C@H](CCC(=O)N[C@@H](CC(C)C)C(=O)O)Cc1ccccc1)Cc1ccccc1)C(C)C)[C@@H](C)CC`, in [5], the outcome was inactive. Also, the Activity entry in series [6] is “Non-Toxic”. The inhibition at 10 µg/mL in [3] came to 45%.
In the same order, the values of `CC[C@H](C)[C@H](N)C(=O)N[C@H](C(=O)N[C@@H](CC(C)C)C(=O)N[C@H](C(=O)N1CCC[C@H]1C(=O)N1CCC[C@H]1C(=O)N[C@@H](Cc1ccccc1)C(=O)N[C@@H](CCC(=O)N[C@@H](CC(C)C)C(=O)O)Cc1ccccc1)C(C)C)[C@@H](C)CC` are “inactive”, “Non-Toxic” and 45%.
